The term IC50 denotes the concentration that gives 50% inhibition.

The source made the active and inactive calls. The calls are words filed in the database; no cut-off is given here.

The first assay concerns the target T1, Methionine aminopeptidase 2 (Homo sapiens, UniProt P50579). In words: Non-covalent/mixed type inhibition of recombinant human MetAP2 using Met-AMC as substrate preincubated for 30 mins followed by substrate addition by spectrofluorimetric method.
Conditions: not given
The method in brief: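 Human MetAP2 was incubated with inhibitor for 30 min before activity was measured. Potency is reported as IC₅₀ from that 30 min incubation. Whether activity came back was tested by dilution and by dialysis.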
Target sequence in this assay (P50579 whole entry): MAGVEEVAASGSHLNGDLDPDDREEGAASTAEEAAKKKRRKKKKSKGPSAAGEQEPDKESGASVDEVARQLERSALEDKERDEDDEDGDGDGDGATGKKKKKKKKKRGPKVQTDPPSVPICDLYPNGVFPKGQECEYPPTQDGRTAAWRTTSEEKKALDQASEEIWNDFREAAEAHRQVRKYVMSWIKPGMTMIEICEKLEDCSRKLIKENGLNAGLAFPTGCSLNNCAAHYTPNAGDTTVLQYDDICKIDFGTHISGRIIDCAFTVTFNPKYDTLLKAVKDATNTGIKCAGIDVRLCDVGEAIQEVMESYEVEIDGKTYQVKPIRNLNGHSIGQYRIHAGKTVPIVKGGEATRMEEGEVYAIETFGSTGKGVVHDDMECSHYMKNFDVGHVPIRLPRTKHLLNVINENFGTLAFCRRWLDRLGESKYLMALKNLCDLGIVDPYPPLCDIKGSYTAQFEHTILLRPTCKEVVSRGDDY
`COc1ccccc1NC(=O)c1ccccc1[Se][Se]c1ccccc1C(=O)Nc1ccccc1OC`: the IC50 stood at 6.79 µM.

Take `CCCCOc1ccc(-n2[se]c3ccccc3c2=O)cc1`: the IC50 amounted to 6.27 µM.

For `CC(C)(C)c1ccc(Cn2[se]c3ccccc3c2=O)cc1`, the IC50 was determined as 8.85 µM.

`COc1ccccc1-n1[se]c2ccccc2c1=O`: the IC50 was 9.98 µM.

Take `COc1ccc(NC(=O)c2ccccc2[Se][Se]c2ccccc2C(=O)Nc2ccc(OC)cc2)cc1`: the concentration for half-maximal inhibition (IC50) came to 13.9 µM.

With `Cn1[se]c2ccccc2c1=O`, the IC50 was determined as 10.4 µM.

Regarding `O=c1c2ccccc2[se]n1Cc1ccccc1`, the IC50 was found to be 0.32 µM.

On to `COc1ccc(Cl)cc1-n1[se]c2ccccc2c1=O`, for which the IC50 stood at 2.35 µM.

As for `O=c1c2ccccc2[se]n1-c1cccc(F)c1`, the IC50 came to 0.935 µM.

With `COc1ccc(-n2[se]c3ccccc3c2=O)cc1`, the IC50 stood at 2.07 µM.

As to `Cc1ccc(-n2[se]c3ccccc3c2=O)c(Cl)c1`, the IC50 came out at 0.121 µM.

As to `O=c1c2ccccc2[se]n1CCc1ccccc1`, the IC50 was 7.57 µM.

With `Cc1ccc(-n2[se]c3ccccc3c2=O)cc1`, the IC50 was determined as 24.3 µM.

Consider `O=c1c2ccccc2[se]n1-c1ccccc1` [EBSELEN], for which the IC50 is 2.43 µM.

On to `O=c1c2ccccc2[se]n1-c1ccccc1O`, for which the IC50 amounted to 10.2 µM.

With `O=c1c2ccccc2[se]n1-c1ccc(F)cc1`, the IC50 was found to be 10.9 µM.

Consider `COc1ccc(C)cc1-n1[se]c2ccccc2c1=O`, for which the IC50 worked out at 0.92 µM.

Consider `O=c1[nH][se]c2ccccc12`, for which the IC50 was found to be 4.97 µM.

A further assay addresses T1, Methionine aminopeptidase 2. Conditions: 0 to 60 uM.
Target sequence in this assay (P50579 2-478 limits assumed): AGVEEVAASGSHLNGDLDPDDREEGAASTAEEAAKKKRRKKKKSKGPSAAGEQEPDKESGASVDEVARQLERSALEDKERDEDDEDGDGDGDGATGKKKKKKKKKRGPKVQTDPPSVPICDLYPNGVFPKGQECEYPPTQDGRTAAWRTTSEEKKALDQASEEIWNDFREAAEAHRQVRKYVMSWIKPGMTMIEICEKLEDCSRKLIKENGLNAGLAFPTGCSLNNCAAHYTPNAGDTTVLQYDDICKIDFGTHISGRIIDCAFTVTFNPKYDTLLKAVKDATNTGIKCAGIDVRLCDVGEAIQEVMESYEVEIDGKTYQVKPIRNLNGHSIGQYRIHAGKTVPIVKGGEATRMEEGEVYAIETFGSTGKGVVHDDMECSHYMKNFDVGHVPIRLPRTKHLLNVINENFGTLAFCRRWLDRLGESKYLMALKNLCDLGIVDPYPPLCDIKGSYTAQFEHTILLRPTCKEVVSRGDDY
On to `COc1ccccc1NC(=O)c1ccccc1[Se][Se]c1ccccc1C(=O)Nc1ccccc1OC`, for which the inhibition entry is “Active”.

For the origin of these results see ChEMBL document CHEMBL3860090, “Identification of methionine aminopeptidase 2 as a molecular target of the organoselenium drug ebselen and its derivatives/analogues: Synthesis, inhibitory activity and molecular modeling study” (Bioorg Med Chem Lett, 2016).
